Here are results for 29 compounds from ChEMBL document CHEMBL1135803, “Design, synthesis, and preliminary pharmacological evaluation of N-acyl-3-aminoglutarimides as broad-spectrum chemokine inhibitors in vitro and anti-inflammatory agents in vivo” (2002).

Activity calls are given as the source filed them. The rule behind the calls is not given here. Peptide text beside a SMILES is read from it. Bounds are passed on as bounds.

For the first experiment, the system named is THP-1. The experiment is described as follows: Effective dose against monocyte chemoattractant protein-1(MCP-1) induced leukocyte migration of THP-1 cells. The format is functional. The following applies: Homo sapiens, read-out: ED50 (the source's name). The method in brief:
(§1)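 Trans-well microtiter migration of human myelomonocytic THP-1 cells toward 25 ng/mL MCP-1 in Gey's balanced salt solution with 1 mg/mL endotoxin-free BSA, no fetal calf serum, 2 h at 37 °C. Compound is in both compartments, DMSO 1% final, tested up to 100 μM. Migrated cells are counted by MTT as % of vehicle-only migration. ED50 is the concentration giving 50% reduction; triplicate determinations.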
With `NC(=O)CC[C@H](NC(=O)c1ccccc1)C(=O)O`, the EC50 is greater than 100 µM. For the compound `CCCCCCCCCCC(=O)N[C@H]1CCC(=O)NC1=O`, the EC50 was determined as 0.01 µM. The same measure, in the same setting: the same measure for `CC(C)(C)OC(=O)N[C@@H](CCC(N)=O)C(N)=O`: 45 µM. The same measure, in the same setting: the same measure for `CC(C)[C@H](NC(=O)[C@H](Cc1c[nH]c2ccccc12)NC(=O)[C@H](CCCCN)NC(=O)[C@H](CCC(N)=O)NC(=O)[C@H](CCCCN)NC(=O)[C@@H]1CCCN1C(=O)[C@H](CC(=O)O)NC(=O)[C@H](C)NC(=O)[C@@H](N)CS)C(=O)N[C@@H](CCC(N)=O)C(=O)O` (H-CADPKQKWVQ-OH): 8 µM; for `C=CCCCCCCCCC(=O)N[C@@H](CCC(N)=O)C(N)=O`: 15 µM; for `CCCCCCC(=O)N[C@H]1CCC(=O)NC1=O`: 0.02 µM. The same measure, in the same setting: the same measure for `CC[C@H](C)[C@H](NC(=O)[C@@H](N)CCC(=O)O)C(=O)N[C@@H](CS)C(=O)N[C@@H](C)C(=O)N[C@@H](CC(=O)O)C(=O)N1CCC[C@H]1C(=O)N[C@@H](CCCCN)C(=O)N[C@@H](CCC(N)=O)C(=O)N[C@@H](CCCCN)C(=O)N[C@@H](Cc1c[nH]c2ccccc12)C(=O)N[C@H](C(=O)N[C@@H](CCC(N)=O)C(=O)O)C(C)C` (H-EICADPKQKWVQ-OH): 8 µM; for `CCCCC(=O)N[C@H]1CCC(=O)NC1=O`: 0.033 µM.

For `CCCC(CCC)C(=O)N[C@H]1CCC(=O)NC1=O`, the EC50 was found to be 0.66 µM. Take `CCCCCCCCC(=O)N[C@H]1CCC(=O)NC1=O`: the EC50 is 0.01 µM. Same read-out and setting: the figure for `CC(C)(C)OC(=O)N[C@@H](CCC(N)=O)C(=O)NCc1ccccc1` is greater than 100 µM. For `C=CCCCCCCCCC(=O)N[C@H]1CCCNC1=O`, the EC50 is 0.1 µM. Turning to `CC(C)[C@H](NC(=O)[C@H](Cc1c[nH]c2ccccc12)NC(=O)[C@H](CCCCN)NC(=O)[C@H](CCC(N)=O)NC(=O)[C@@H](N)CCCCN)C(=O)N[C@@H](CCC(N)=O)C(=O)O` (H-KQKWVQ-OH), the EC50 was determined as 6 µM. On the same count and under the same terms, the figure for `CC(C)[C@H](NC(=O)[C@@H](N)Cc1c[nH]c2ccccc12)C(=O)N[C@@H](CC(N)=O)C(=O)O` (H-Trp-Val-Asn-OH) is greater than 100 µM. The same measure, in the same setting: the figure for `NCCCC[C@H](NC(=O)[C@H](CCC(N)=O)NC(=O)[C@@H](N)CCCCN)C(=O)O` is 12 µM; for `NC(=O)CC[C@H](NC(=O)c1ccccc1)C(=O)NCc1ccccc1` it is greater than 100 µM. Take `NC(=O)CC[C@H](NC(=O)c1ccccc1)C(N)=O`: the EC50 is greater than 100 µM. Same read-out and setting: the figure for `CC(C)[C@H](NC(=O)[C@@H](N)Cc1ccc(O)cc1)C(=O)N[C@@H](CCC(N)=O)C(=O)O` (H-Tyr-Val-Gln-OH) is 25 µM. Same read-out and setting: the same measure for `O=C(O)CCCCCCCCC(=O)N[C@H]1CCC(=O)NC1=O`: 0.066 µM; for `CC(C)[C@H](N)C(=O)N[C@H](C(=O)N[C@@H](CCC(N)=O)C(=O)O)C(C)C` (H-Val-Val-Gln-OH): greater than 100 µM; for `C=CCCCCCCCCC(=O)N[C@@H](CCC(N)=O)C(=O)NCc1ccccc1`: 40 µM.

On to `O=C1CC[C@H](NC(=O)c2ccccc2)C(=O)N1`, for which the EC50 is greater than 100 µM. With `C=CCCCCCCCCC(=O)N[C@H]1CCC(=O)N(C)C1=O`, the EC50 was determined as 0.033 µM. In the case of `CC[C@H](C)[C@H](NC(=O)[C@@H](N)CCC(=O)O)C(=O)N[C@@H](CS)C(=O)N[C@@H](C)C(=O)N[C@@H](CC(=O)O)C(=O)N1CCC[C@H]1C(=O)O` (H-EICADP-OH), the EC50 was found to be 50 µM.

The subject of another experiment is THP-1. Description: Effective dose against monocyte chemoattractant protein-1(MCP-1) induced leukocyte migration of THP-1 cells at 100 uM conc.; Inactive. It is filed as functional, cell-based. The following applies: Homo sapiens. The method in brief:
as §1
Consider `CC(C)[C@H](N)C(=O)N[C@@H](Cc1c[nH]c2ccccc12)C(=O)N[C@@H](CCC(N)=O)C(=O)O` (H-Val-Trp-Gln-OH), for which the NA entry was “inactive”. On the same count and under the same terms, the same measure for `CC(C)[C@H](NC(=O)[C@@H](N)Cc1c[nH]c2ccccc12)C(=O)NCC(=O)O` (H-Trp-Val-Gly-OH): “inactive”; for `CC(C)[C@H](NC(=O)[C@H](CCC(N)=O)NC(=O)[C@@H](N)Cc1c[nH]c2ccccc12)C(=O)O` (H-Trp-Gln-Val-OH): “inactive”; for `CC(C)[C@H](NC(=O)CN)C(=O)N[C@@H](CCC(N)=O)C(=O)O` (H-Gly-Val-Gln-OH): “inactive”. `CC(C)[C@H](NC(=O)[C@@H](N)Cc1c[nH]c2ccccc12)C(=O)N[C@@H](CCCN=C(N)N)C(=O)O` (H-Trp-Val-Arg-OH): the NA result is “inactive”.
